Reference: ChEMBL document CHEMBL1136272, “Development of a presynaptic 5-HT1A antagonist” (Bioorg Med Chem Lett, 2003)
pIC50: −log10 of the molar value.

Target: T1, 5-hydroxytryptamine receptor 1A (Rattus norvegicus, UniProt P19327)
T1 sequence (P19327 whole entry): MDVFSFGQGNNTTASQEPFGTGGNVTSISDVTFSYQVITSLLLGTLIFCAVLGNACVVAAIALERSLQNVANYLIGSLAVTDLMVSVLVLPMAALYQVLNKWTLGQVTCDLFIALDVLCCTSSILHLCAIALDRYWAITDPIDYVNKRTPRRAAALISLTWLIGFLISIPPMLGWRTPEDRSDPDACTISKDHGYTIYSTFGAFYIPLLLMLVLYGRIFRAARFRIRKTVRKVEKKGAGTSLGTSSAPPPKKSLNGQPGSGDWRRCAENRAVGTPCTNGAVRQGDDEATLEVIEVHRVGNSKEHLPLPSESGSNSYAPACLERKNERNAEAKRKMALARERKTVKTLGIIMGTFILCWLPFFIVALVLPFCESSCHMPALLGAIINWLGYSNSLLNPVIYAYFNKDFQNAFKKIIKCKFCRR
Experiment: Inhibition of the 5-hydroxytryptamine 1A receptor in rat dorsal raphe
Conditions: not given

Row | Structure (SMILES) | pIC50
1 | COc1ccc(CN2CCN(C3CCC(O)(c4ccc5c(c4)OCO5)CC3)CC2)cc1 (stereo unspecified) | 6.42
2 | CCOc1cccc(CN2CCN(C3CCC(O)(c4ccc5c(c4)OCO5)CC3)CC2)c1 (stereo unspecified) | 8.17
3 | OC1(c2ccc3c(c2)OCO3)CCC(N2CCN(Cc3ccc(Cl)cc3)CC2)CC1 (stereo unspecified) | 7.10
4 | OC1(c2ccc3c(c2)OCO3)CCC(N2CCN(Cc3c(F)cccc3F)CC2)CC1 (stereo unspecified) | 6.96
5 | OC1(c2ccc3c(c2)OCO3)CCC(N2CCN(Cc3cccc(F)c3F)CC2)CC1 (stereo unspecified) | 7.77
6 | OC1(c2ccc3c(c2)OCO3)CCC(N2CCN(Cc3ccc(F)c(F)c3)CC2)CC1 (stereo unspecified) | 7.47
7 | COc1cccc(C2(O)CCC(N3CCN(Cc4ccccc4)CC3)CC2)c1 (stereo unspecified) | 7.30
8 | OC1(c2ccc3c(c2)OCO3)CCC(N2CCN(Cc3cc(F)ccc3F)CC2)CC1 (stereo unspecified) | 8.59
9 | OC1(c2ccc3c(c2)OCO3)CCC(N2CCN(Cc3ccccc3I)CC2)CC1 (stereo unspecified) | 8.92
10 | OC1(c2ccc(F)cc2)CCC(N2CCN(Cc3ccccc3)CC2)CC1 (stereo unspecified) | 6.59
11 | OC1(c2ccc3c(c2)OCO3)CCC(N2CCN(Cc3cccc(Cl)c3)CC2)CC1 (stereo unspecified) | 8.22
12 | OC1(c2ccc3c(c2)OCO3)CCC(N2CCN(Cc3cc(F)cc(F)c3)CC2)CC1 (stereo unspecified) | 7.68
13 | COc1ccc(F)c(CN2CCN(C3CCC(O)(c4ccc5c(c4)OCO5)CC3)CC2)c1 (stereo unspecified) | 9.12
14 | COc1ccccc1C1(O)CCC(N2CCN(Cc3ccccc3)CC2)CC1 (stereo unspecified) | 7.22
15 | OC1(c2ccc3c(c2)OCO3)CCC(N2CCN(Cc3ccccc3Cl)CC2)CC1 (stereo unspecified) | 8.72
16 | COc1ccc(C2(O)CCC(N3CCN(Cc4ccccc4)CC3)CC2)cc1 (stereo unspecified) | 7.30
17 | OC1(c2ccc3c(c2)OCO3)CCC(N2CCN(Cc3ccc(F)cc3F)CC2)CC1 (stereo unspecified) | 7.24
18 | OC1(c2ccc3c(c2)OCO3)CCC(N2CCN(Cc3ccc(F)cc3)CC2)CC1 (stereo unspecified) | 7.57
19 | OC1(c2ccc3c(c2)OCO3)CCC(N2CCN(Cc3ccccc3Br)CC2)CC1 (stereo unspecified) | 8.92
20 | OC1(c2ccc3c(c2)OCO3)CCC(N2CCN(Cc3ccccc3F)CC2)CC1 (stereo unspecified) | 8.00
21 | COc1cccc(CN2CCN(C3CCC(O)(c4ccc5c(c4)OCO5)CC3)CC2)c1F (stereo unspecified) | 7.72
22 | OC1(c2ccccc2)CCC(N2CCN(Cc3ccccc3)CC2)CC1 (stereo unspecified) | 6.34
23 | COc1ccccc1CN1CCN(C2CCC(O)(c3ccc4c(c3)OCO4)CC2)CC1 (stereo unspecified) | 7.37
24 | COc1ccc(C2(O)CCC(N3CCN(Cc4ccccc4)CC3)CC2)cc1OC (stereo unspecified) | 6.85
25 | OC1(c2ccc3c(c2)OCO3)CCC(N2CCN(Cc3cccc(Br)c3)CC2)CC1 (stereo unspecified) | 8.55
26 | OC1(c2ccc3c(c2)OCO3)CCC(N2CCN(Cc3cccc(F)c3)CC2)CC1 (stereo unspecified) | 7.89

Tested on: Rattus norvegicus
Experiment: Social interaction time determined in vivo in rat at 0.1 + 1 mg/kg of ip administration
Type: functional
Conditions: route intraperitoneal
Outline: (§1)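 Rat social interaction paradigm with total motor activity counts recorded in the same session. All compounds were given ip, with a saline-treated control group. Combination arms gave a 0.1 mg/kg agent together with a second agent at 1 mg/kg, both ip. Social interaction time (s) and motor counts are reported as mean ± SEM, with significance tested against saline control.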

Row | Structure (SMILES) | Time
27 | COc1cccc(CN2CCN(C3CCC(O)(c4ccc5c(c4)OCO5)CC3)CC2)c1.OC1(c2ccc3c(c2)OCO3)CCC(N2CCN(Cc3ccccc3)CC2)CC1 (stereo unspecified) | 53 s
28 | COc1cccc(CN2CCN(C3CCC(O)(c4ccc5c(c4)OCO5)CC3)CC2)c1.O=C1CC2(CCCC2)CC(=O)N1CCCCN1CCN(c2ncccn2)CC1 (stereo unspecified) | 51 s
29 | COc1cccc(CN2CCN(C3CCC(O)(c4ccc5c(c4)OCO5)CC3)CC2)c1.OC(CCCN1CCN(c2ncc(F)cn2)CC1)c1ccc(F)cc1 (stereo unspecified) | 49 s

Tested on: Rattus norvegicus
Experiment: In vivo motor activity determined in rat at 0.1 + 1 mg/kg of ip administration
Type: functional
Conditions: route intraperitoneal
Outline: as §1

Row | Structure (SMILES) | Motor activity
30 | COc1cccc(CN2CCN(C3CCC(O)(c4ccc5c(c4)OCO5)CC3)CC2)c1.OC1(c2ccc3c(c2)OCO3)CCC(N2CCN(Cc3ccccc3)CC2)CC1 (stereo unspecified) | 5100 Counts
31 | COc1cccc(CN2CCN(C3CCC(O)(c4ccc5c(c4)OCO5)CC3)CC2)c1.O=C1CC2(CCCC2)CC(=O)N1CCCCN1CCN(c2ncccn2)CC1 (stereo unspecified) | 4600 Counts
32 | COc1cccc(CN2CCN(C3CCC(O)(c4ccc5c(c4)OCO5)CC3)CC2)c1.OC(CCCN1CCN(c2ncc(F)cn2)CC1)c1ccc(F)cc1 (stereo unspecified) | 5400 Counts

Tested on: Rattus norvegicus
Experiment: Social interaction time determined in vivo rat at 0.1 mg/kg of ip administration
Type: functional
Conditions: route intraperitoneal
Outline: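 Rats dosed i.p. against a saline-treated control group. Social interaction time (s) and total motor activity (counts) were recorded in the same social-interaction session and reported as mean ± SEM, with significance tested against saline control.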

Row | Structure (SMILES) | Time
33 | O=C1CC2(CCCC2)CC(=O)N1CCCCN1CCN(c2ncccn2)CC1 [BUSPIRONE] | 125 s
34 | OC(CCCN1CCN(c2ncc(F)cn2)CC1)c1ccc(F)cc1 (stereo unspecified) [BMY-14802] | 123 s

Tested on: Rattus norvegicus
Experiment: In vivo motor activity determined in rat at 0.1 mg/kg of ip administration
Type: functional
Conditions: route intraperitoneal
Outline: as §1

Row | Structure (SMILES) | Motor activity
35 | O=C1CC2(CCCC2)CC(=O)N1CCCCN1CCN(c2ncccn2)CC1 [BUSPIRONE] | 6700 Counts
36 | OC(CCCN1CCN(c2ncc(F)cn2)CC1)c1ccc(F)cc1 (stereo unspecified) [BMY-14802] | 6800 Counts
